A word on the IC50: it is the concentration that gives 50% inhibition.

The text below walks through data of ChEMBL document CHEMBL5107962, “Covalent sortase A inhibitor ML346 prevents Staphylococcus aureus infection of Galleria mellonella” (RSC Med Chem, 2022).

Molecules are shown by their SMILES. Activity calls are given as the source filed them. No cut-off for these calls is given here.

The target of assay [1] is T1, Sortase A (Staphylococcus aureus, UniProt Q9S446). The assay can be described thus: Irreversible inhibition of recombinant Staphylococcus aureus sortase A deltaN24 expressed in Escherichia coli BL21(DE3) cells using Abz-LPATG-Dnp as substrate assessed as inactivation constant preincubated for 60 mins followed by substrate addition and measured every 1 min for 15 mins by fluorescence intensity based assay. An outline of the steps: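 Variable inhibitor concentrations incubated with SaSrtAΔN24 or SpSrtAΔN81 for different times, followed by FRET enzyme kinetics with Abz-LPATG-Dnp. kobs fitted as kinact × [I]/(KI + [I]) to give kinact and KI.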

For assay [2], the system named is Staphylococcus aureus. The assay can be described thus: Anti-infectivity against methicillin-resistant Staphylococcus aureus USA300 infected in Galleria mellonella larvae assessed as survival at 12.5 mg/kg and measured after 120 hrs. The format is functional, organism-based. A digest of the protocol: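 G. mellonella larvae (2-2.5 cm, creamy), starved 24 h at room temperature. S. aureus grown in TSB to A600 1.0, washed and resuspended in PBS, premixed with compound in vehicle (5% DMSO, 20% PEG300, 75% PBS with 6.6% solutol HS-15). Injected into last proleg at about 1 × 10^6 CFU/larva (Newman) or 1 × 10^7 CFU/larva (USA300). Groups of 15 kept at 37 °C, survival recorded 120 h, Mantel–Cox test.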

A short description of assay [3]: Selectivity ratio of Ki for irreversible inhibition of recombinant Staphylococcus aureus sortase A deltaN24 expressed in Escherichia coli BL21(DE3) cells to Ki for irreversible inhibition of recombinant Streptococcus pyogenes sortase A deltaN81 expressed in Escherichia coli BL21(DE3) cells.
Assay [4] concerns Sortase A (Staphylococcus aureus), Q9S446 [UNDEFINED MUTATION]. The assay can be described thus: Irreversible inhibition of recombinant Staphylococcus aureus sortase A deltaN24 expressed in Escherichia coli BL21(DE3) cells using Abz-LPATG-Dnp as substrate assessed as increase in Km preincubated for 60 mins followed by substrate addition and measured every 1 min for 15 mins by FRET-based assay. Particulars: time 75.0 min. An outline of the steps: (§1)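 SrtA (5 µM) incubated 1 h at room temperature with compound or DMSO, then inhibitor removed by centrifugal filtration. Aliquots taken before and after filtration were assayed with Abz-LPATG-Dnp (0.78–200 µM for Sa enzyme, 0.2–50 µM for Sp enzyme) at ex 309/em 420 nm for 15 min. Km fitted; MTSET as control; triplicates, run in duplicate.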

The subject of assay [5] is Staphylococcus aureus. Nature of the assay: Anti-virulence activity against Staphylococcus aureus USA300 assessed as decrease in cell-wall anchored SpA level at 25 to 200 uM by FITC-labelled human IgG based […]. The assay is classed as functional, organism-based. Particulars: dose 25-200 µM. An outline of the steps:
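S. aureus grown in TSB (1:1000 dilution) with inhibitor until A600 1.0. Washed cells incubated with FITC-labelled human IgG in PBS for 30 min at room temperature in the dark, rinsed, and read by fluorescence. Three technical replicates, three independent experiments. Mean ± SEM, unpaired two-tailed Student's t test (n = 3).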

Assay [6] addresses T1, Sortase A. Nature of the assay: Irreversible inhibition of recombinant Staphylococcus aureus sortase A deltaN24 expressed in Escherichia coli BL21(DE3) cells using Abz-LPATG-Dnp as substrate preincubated for 10 mins followed by substrate addition and measured every 1 min for 15 mins by FRET-based assay. An outline of the steps:
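SaSrtAΔN24 preincubated with compound for 10, 20, 40 or 60 min before FRET IC50 determination with Abz-LPATG-Dnp in Tris pH 7.5, NaCl, CaCl2 buffer.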

Assay [7] deals with Streptococcus pyogenes. Nature of the assay: Irreversible inhibition of recombinant Streptococcus pyogenes sortase A deltaN81 expressed in Escherichia coli BL21(DE3) cells using Abz-LPATG-Dnp as substrate assessed as increase in Km preincubated for 60 mins followed by substrate addition and measured every 1 min for 15 mins by FRET-based assay. The note with it: time 75.0 min. An outline of the steps: as §1

For `COc1ccc(/C=C/C=C2C(=O)NC(=O)NC2=O)cc1`, the Ki in assay [1] was 2.45 µM. The result in assay [2] and in assay [5] was Active. Further, the Ratio in assay [3] was determined as 4. The inhibition entry in assay [4] and in assay [7] was “Active” in each case. The half-maximal inhibitory concentration (IC50) in assay [6] is 1.1 µM.
